Measurements published in ChEMBL document CHEMBL4715736, “Identification of anticancer agents based on the thieno[2,3-b]pyridine and 1H-pyrazole molecular scaffolds” (2016).

Legend:
Assay type in all cases: functional
Details in all cases: read-out: Activity
HOP-62 = experiment: Growth inhibition of human HOP-62 cells assessed as cell growth at 10 uM incubated for 48 hrs by sulforhodamine B assay relative to control
Method in brief: (§1)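 Submitted to the NCI Developmental Therapeutics Program for the NCI60 human tumour cell line panel. First screen at a single 10 µM concentration. Read-out is growth relative to untreated control cells set at 100%.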

SK-MEL-5 = experiment: Growth inhibition of human SK-MEL-5 cells assessed as cell growth at 10 uM incubated for 48 hrs by sulforhodamine B assay relative to control
Method in brief: (§2)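 Run by the NCI Developmental Therapeutics Program as part of its 60-line human tumour panel. Each compound tested at a single 10 µM dose. Growth expressed as % relative to untreated control cells (100%).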

MDA-MB-435 = experiment: Growth inhibition of human MDA-MB-435 cells assessed as cell growth at 10 uM incubated for 48 hrs by sulforhodamine B assay relative to control; method in brief: as §1
NCI-H23 = experiment: Growth inhibition of human NCI-H23 cells assessed as cell growth at 10 uM incubated for 48 hrs by sulforhodamine B assay relative to control; method in brief: as §1
OVCAR-8 = experiment: Growth inhibition of human OVCAR-8 cells assessed as cell growth at 10 uM incubated for 48 hrs by sulforhodamine B assay relative to control; method in brief: as §2
DU-145 = experiment: Growth inhibition of human DU-145 cells assessed as cell growth at 10 uM incubated for 48 hrs by sulforhodamine B assay relative to control
Method in brief: (§3)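 NCI Developmental Therapeutics Program NCI60 panel. Compounds that were active in the 10 µM one-dose screen went on to dose–response testing. Growth at each concentration is expressed relative to untreated control (100%). GI50 (concentration giving 50% of maximal inhibition of proliferation) and TGI (concentration giving total growth inhibition) were derived from the curves.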

M14 = experiment: Growth inhibition of human M14 cells assessed as cell growth at 10 uM incubated for 48 hrs by sulforhodamine B assay relative to control; method in brief: as §1
OVCAR-5 = experiment: Growth inhibition of human OVCAR-5 cells assessed as cell growth at 10 uM incubated for 48 hrs by sulforhodamine B assay relative to control; method in brief: as §2
OVCAR-3 = experiment: Growth inhibition of human OVCAR-3 cells assessed as cell growth at 10 uM incubated for 48 hrs by sulforhodamine B assay relative to control; method in brief: as §2
HOP-92 = experiment: Growth inhibition of human HOP-92 cells assessed as cell growth at 10 uM incubated for 48 hrs by sulforhodamine B assay relative to control; method in brief: as §1
SF-539 = experiment: Growth inhibition of human SF-539 cells assessed as cell growth at 10 uM incubated for 48 hrs by sulforhodamine B assay relative to control; method in brief: as §2
IGROV-1 = experiment: Growth inhibition of human IGROV-1 cells assessed as cell growth at 10 uM incubated for 48 hrs by sulforhodamine B assay relative to control; method in brief: as §1
UACC-257 = experiment: Growth inhibition of human UACC-257 cells assessed as cell growth at 10 uM incubated for 48 hrs by sulforhodamine B assay relative to control; method in brief: as §2
A549 = experiment: Growth inhibition of human A549/ATCC cells assessed as cell growth at 10 uM incubated for 48 hrs by sulforhodamine B assay relative to control; method in brief: as §3
T47D = experiment: Growth inhibition of human T47D cells assessed as cell growth at 10 uM incubated for 48 hrs by sulforhodamine B assay relative to control; method in brief: as §2
MDA-MB-231 = experiment: Growth inhibition of human MDA-MB-231 cells assessed as cell growth at 10 uM incubated for 48 hrs by sulforhodamine B assay relative to control; method in brief: as §1
RXF 393 = experiment: Growth inhibition of human RXF 393 cells assessed as cell growth at 10 uM incubated for 48 hrs by sulforhodamine B assay relative to control; method in brief: as §2
SF-295 = experiment: Growth inhibition of human SF-295 cells assessed as cell growth at 10 uM incubated for 48 hrs by sulforhodamine B assay relative to control; method in brief: as §2
U-251 = experiment: Growth inhibition of human U-251 cells assessed as cell growth at 10 uM incubated for 48 hrs by sulforhodamine B assay relative to control; method in brief: as §2
MOLT-4 = experiment: Growth inhibition of human MOLT-4 cells assessed as cell growth at 10 uM incubated for 48 hrs by sulforhodamine B assay relative to control; method in brief: as §1
SNB-19 = experiment: Growth inhibition of human SNB-19 cells assessed as cell growth at 10 uM incubated for 48 hrs by sulforhodamine B assay relative to control; method in brief: as §2
786-0 = experiment: Growth inhibition of human 786-0 cells assessed as cell growth at 10 uM incubated for 48 hrs by sulforhodamine B assay relative to control; method in brief: as §3
MDA-MB-468 = experiment: Growth inhibition of human MDA-MB-468 cells assessed as cell growth at 10 uM incubated for 48 hrs by sulforhodamine B assay relative to control; method in brief: as §1
CCRF-CEM = experiment: Growth inhibition of human CCRF-CEM cells assessed as cell growth at 10 uM incubated for 48 hrs by sulforhodamine B assay relative to control; method in brief: as §3
UACC-62 = experiment: Growth inhibition of human UACC-62 cells assessed as cell growth at 10 uM incubated for 48 hrs by sulforhodamine B assay relative to control; method in brief: as §2
KM12 = experiment: Growth inhibition of human KM12 cells assessed as cell growth at 10 uM incubated for 48 hrs by sulforhodamine B assay relative to control; method in brief: as §1
LOX IMVI = experiment: Growth inhibition of human LOX IMVI cells assessed as cell growth at 10 uM incubated for 48 hrs by sulforhodamine B assay relative to control; method in brief: as §1
HCC 2998 = experiment: Growth inhibition of human HCC 2998 cells assessed as cell growth at 10 uM incubated for 48 hrs by sulforhodamine B assay relative to control; method in brief: as §3
A498 = experiment: Growth inhibition of human A498 cells assessed as cell growth at 10 uM incubated for 48 hrs by sulforhodamine B assay relative to control; method in brief: as §3
RPMI-8226 = experiment: Growth inhibition of human RPMI-8226 cells assessed as cell growth at 10 uM incubated for 48 hrs by sulforhodamine B assay relative to control; method in brief: as §2
UO-31 = experiment: Growth inhibition of human UO-31 cells assessed as cell growth at 10 uM incubated for 48 hrs by sulforhodamine B assay relative to control; method in brief: as §2
HL-60(TB) = experiment: Growth inhibition of human HL-60(TB) cells assessed as cell growth at 10 uM incubated for 48 hrs by sulforhodamine B assay relative to control
Method in brief: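 Screened by the NCI Developmental Therapeutics Program on its panel of 60 human tumour cell lines. Compounds were first tested at a single 10 µM dose, and compounds active there went to dose-response curves. Growth is expressed relative to untreated control (100%). GI50 (50% of maximal proliferation inhibition) and TGI (total growth inhibition) were derived from the dose-response data.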

Malme-3M = experiment: Growth inhibition of human Malme-3M cells assessed as cell growth at 10 uM incubated for 48 hrs by sulforhodamine B assay relative to control; method in brief: as §1
SN12C = experiment: Growth inhibition of human SN12C cells assessed as cell growth at 10 uM incubated for 48 hrs by sulforhodamine B assay relative to control; method in brief: as §2

Row | SMILES | growth at 10 µM (HOP-62) | growth at 10 µM (SK-MEL-5) | growth at 10 µM (MDA-MB-435) | growth at 10 µM (NCI-H23) | growth at 10 µM (OVCAR-8) | growth at 10 µM (DU-145) | growth at 10 µM (M14) | growth at 10 µM (OVCAR-5) | growth at 10 µM (OVCAR-3) | growth at 10 µM (HOP-92) | growth at 10 µM (SF-539) | growth at 10 µM (IGROV-1) | growth at 10 µM (UACC-257) | growth at 10 µM (A549) | growth at 10 µM (T47D) | growth at 10 µM (MDA-MB-231) | growth at 10 µM (RXF 393) | growth at 10 µM (SF-295) | growth at 10 µM (U-251) | growth at 10 µM (MOLT-4) | other results
1 | COc1ccc(-c2ccn(S(=O)(=O)c3ccc(C)cc3)n2)cc1 | 108% | 68.3% | 94.1% | 67.9% | 83.4% | 93.7% | 90% | 112% | 89.3% | 79.9% | 97% | 81.5% | 79.9% | 79.7% | 48% | 89.2% | 86.3% | 78.5% | 81.9% | 95.2% | growth at 10 µM (SNB-19): 94.5%; growth at 10 µM (786-0): 83%; growth at 10 µM (MDA-MB-468): 46.1%; growth at 10 µM (CCRF-CEM): 85.7%; growth at 10 µM (UACC-62): 70.9%; growth at 10 µM (KM12): 89.7%; growth at 10 µM (LOX IMVI): 84.2%; growth at 10 µM (HCC 2998): 86.9%; growth at 10 µM (A498): 63.2%; growth at 10 µM (RPMI-8226): 69%; growth at 10 µM (UO-31): 75.9%; growth at 10 µM (HL-60(TB)): 114%; growth at 10 µM (Malme-3M): 88.4%; growth at 10 µM (SN12C): 86.9%
2 | COc1ccc(S(=O)(=O)n2ccc(-c3ccc(OC(C)C)cc3)n2)cc1 | 126% | 91.9% | 94.6% | 83.8% | 94.6% | 94.3% | 84.5% | 80.7% | 90.4% | 75.7% | 97% | 91% | 99.2% | 86% | 72.3% | 93% | 100% | 90% | 95.3% | 86.9% | growth at 10 µM (SNB-19): 100%; growth at 10 µM (786-0): 81.1%; growth at 10 µM (MDA-MB-468): 68.7%; growth at 10 µM (CCRF-CEM): 72.6%; growth at 10 µM (UACC-62): 64.1%; growth at 10 µM (KM12): 92%; growth at 10 µM (LOX IMVI): 94.1%; growth at 10 µM (HCC 2998): 103%; growth at 10 µM (A498): 48.5%; growth at 10 µM (RPMI-8226): 70.7%; growth at 10 µM (UO-31): 76.4%; growth at 10 µM (HL-60(TB)): 90.3%; growth at 10 µM (Malme-3M): 107%; growth at 10 µM (SN12C): 90.6%
3 | COc1ccc(-c2ccn(S(=O)(=O)c3ccc(OC)cc3)n2)cc1 | 101% | 79.9% | 88.4% | 79.8% | 89.2% | 93.9% | 74% | 90.2% | 89.3% | 38.8% | 87.3% | 91.6% | 86.2% | 88.3% | 58.8% | 96.2% | 88.7% | 72.7% | 86.6% | 73.2% | growth at 10 µM (SNB-19): 96.8%; growth at 10 µM (786-0): 80.2%; growth at 10 µM (MDA-MB-468): 59.3%; growth at 10 µM (CCRF-CEM): 71.3%; growth at 10 µM (UACC-62): 71.3%; growth at 10 µM (KM12): 88.4%; growth at 10 µM (LOX IMVI): 88.8%; growth at 10 µM (HCC 2998): 88.1%; growth at 10 µM (A498): 50.2%; growth at 10 µM (RPMI-8226): 58.7%; growth at 10 µM (UO-31): 72%; growth at 10 µM (HL-60(TB)): 99.4%; growth at 10 µM (Malme-3M): 112%; growth at 10 µM (SN12C): 92.4%
4 | CCc1cccc(C)c1NC(=O)c1sc2nc3c(cc2c1N)C(=O)CCC3 | 23.3% | -10% | -36% | 32% | 20% | 14.2% | 7% | 28% | -26% | 30% | -27% | 30% | 49% | 22.9% | 24.4% | 14% | 4% | 2% | 2.81% | 17.9% | growth at 10 µM (SNB-19): 42%; growth at 10 µM (786-0): 28%; growth at 10 µM (MDA-MB-468): 9%; growth at 10 µM (CCRF-CEM): 1%; growth at 10 µM (UACC-62): 29%; growth at 10 µM (KM12): 14%; growth at 10 µM (LOX IMVI): 36%; growth at 10 µM (HCC 2998): 10.2%; growth at 10 µM (A498): -13%; growth at 10 µM (RPMI-8226): -20%; growth at 10 µM (UO-31): 29%; growth at 10 µM (HL-60(TB)): -30%; growth at 10 µM (Malme-3M): 48%; growth at 10 µM (SN12C): 30%
